Test results from ChEMBL document CHEMBL4017446, “Discovery of (2-aminophenyl)methanol as a new molecular chaperone that rescues the localization of P123S mutant pendrin stably expressed in HEK293 cells” (Bioorg Med Chem, 2017).
The source made the active and inactive calls. The calls are words filed in the database; no cut-off is given here.

What was measured:
HEK293 [1] = assay: Cytotoxicity against HEK293 cells harboring pendrin P123S mutant after 72 hrs by MTT assay; assay type: cell-based; conditions: Homo sapiens, HEK293, 72 h
Summary of the method: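 Stable P123S pendrin HEK293 cells were seeded at 5 × 10^4 cells/well and preincubated 12 h at 37 °C. Cells were then exposed to compound at various concentrations in RPMI-1640 for 72 h. Viability was measured by MTT, and IC50 was taken from semilogarithmic dose-response plots. Triplicate experiments.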

[2] = test system: T1, Pendrin (Homo sapiens), O43511 [P123S]; assay: Chaperone activity at recombinant human C-terminal FLAG-tagged pendrin P123S mutant expressed in HEK293 cells assessed as increase in localization of protein mutant in plasma membrane at 1 to 30 mM after 12 hrs by DAPI staining based immunofluorescence microscopic analysis; assay type: cell-based
T1 sequence (whole entry): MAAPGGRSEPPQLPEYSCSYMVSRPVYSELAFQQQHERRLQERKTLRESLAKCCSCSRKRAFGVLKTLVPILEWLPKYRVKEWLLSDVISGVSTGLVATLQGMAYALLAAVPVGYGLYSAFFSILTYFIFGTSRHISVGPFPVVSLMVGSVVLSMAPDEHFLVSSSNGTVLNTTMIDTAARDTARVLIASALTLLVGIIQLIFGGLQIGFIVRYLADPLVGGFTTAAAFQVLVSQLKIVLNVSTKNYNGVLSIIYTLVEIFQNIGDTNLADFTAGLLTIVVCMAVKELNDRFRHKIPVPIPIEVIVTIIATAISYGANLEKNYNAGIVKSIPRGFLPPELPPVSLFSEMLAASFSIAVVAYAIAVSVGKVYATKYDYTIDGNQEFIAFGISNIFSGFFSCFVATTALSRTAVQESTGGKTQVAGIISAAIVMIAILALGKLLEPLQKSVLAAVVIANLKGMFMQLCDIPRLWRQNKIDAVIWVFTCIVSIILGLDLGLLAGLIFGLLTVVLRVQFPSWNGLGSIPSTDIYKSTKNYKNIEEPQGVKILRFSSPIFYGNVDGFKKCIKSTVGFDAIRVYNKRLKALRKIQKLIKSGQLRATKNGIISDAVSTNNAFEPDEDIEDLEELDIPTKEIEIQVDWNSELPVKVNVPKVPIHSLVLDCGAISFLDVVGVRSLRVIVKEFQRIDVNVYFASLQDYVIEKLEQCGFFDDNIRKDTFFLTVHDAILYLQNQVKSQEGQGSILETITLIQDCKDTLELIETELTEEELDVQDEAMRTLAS
Summary of the method: (§1)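 Stable P123S pendrin HEK293 cells were screened in 96-well plates after 12 h exposure to compound or 0.1% DMSO. WT cells with vehicle served as positive control. Cells were anti-FLAG/DAPI immunostained, and about 100 cells per field across 100 fields were imaged by automated high-content analysis. The read-out was cytoplasmic fluorescence intensity in a 5-pixel band 2–7 pixels inside the cell outline.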

HEK293 [3] = assay: Cytotoxicity against HEK293 cells harboring pendrin P123S mutant assessed as decrease in cell viability at 15 mM after 72 hrs by MTT assay; assay type: cell-based; conditions: human, hek293, 72 h, 15000 µM
HEK293 [4] = assay: Induction of HEK293 cell aggregation measured after 12 hrs by DAPI staining based immunofluorescence microscopic method; conditions: human, hek293, 12 h
Summary of the method: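 Stable P123S pendrin HEK293 cells were incubated with compound for 12 h in 35 mm dishes, then immunostained with anti-FLAG and DAPI. Cell aggregation was observed under a fluorescence microscope.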

[5] = test system: T1, Pendrin (Homo sapiens), O43511 [P123S]; assay: (§2) Chaperone activity at recombinant human C-terminal FLAG-tagged pendrin P123S mutant expressed in HEK293 cells assessed as intracellular localization of mutant protein in plasma membrane at 10 mM incubated for 12 hrs followed by compound washout measured after 6 hrs by DAPI staining based immunofluorescence microscopic analysis; assay type: cell-based
Summary of the method: (§3)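 Stable P123S pendrin HEK293 cells (5 × 10^4/well) were exposed to compound or 0.1% DMSO for 12 h, washed with PBS, then kept in fresh medium for 0, 6 or 12 h. They were then anti-FLAG/DAPI immunostained and imaged by confocal microscopy to follow pendrin distribution at the plasma membrane. Triplicate experiments.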

[6] = test system: T1, Pendrin (Homo sapiens), O43511 [P123S]; assay: Chaperone activity at recombinant human C-terminal FLAG-tagged pendrin P123S mutant expressed in HEK293 cells assessed as translocation of mutant protein from cytoplasm to plasma membrane at 3 mM measured after 12 hrs by DAPI staining based immunofluorescence microscopic analysis; assay type: cell-based
Summary of the method: (§4)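 HEK293 cells stably expressing FLAG-tagged P123S pendrin were incubated 12 h with compound or 0.1% DMSO in dishes. WT-pendrin cells given vehicle served as reference. Cells were fixed in paraformaldehyde, blocked in 1% BSA, stained with anti-FLAG/Alexa Fluor 546 secondary plus DAPI, and membrane versus cytoplasmic localization was judged by confocal imaging.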

[7] = test system: T1, Pendrin (Homo sapiens), O43511 [P123S]; assay: Chaperone activity at recombinant human C-terminal FLAG-tagged pendrin P123S mutant expressed in HEK293 cells assessed as increase in fluorescence intensity ratio of plasma membrane to cytoplasm measured after 12 hrs by DAPI staining based immunofluorescence microscopic method; assay type: cell-based
Summary of the method: (§5)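 Stable HEK293 line expressing FLAG-tagged P123S pendrin, grown in 10% FBS-RPMI-1640, treated 12 h with compound or vehicle (0.1% DMSO) in 35 mm dishes. Cells were fixed in 4% paraformaldehyde, stained with anti-FLAG primary antibody, Alexa Fluor 546 secondary and DAPI, and imaged by confocal microscopy. Mean intensities of 20 regions ([…]) in plasma membrane and cytoplasm gave the M/C ratio; 6–9 cells averaged.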

[8] = test system: T1, Pendrin (Homo sapiens), O43511 [P123S]; assay: Chaperone activity at recombinant human C-terminal FLAG-tagged pendrin P123S mutant expressed in HEK293 cells assessed as fluorescence intensity ratio of plasma membrane to cytoplasm at 10 mM measured after 12 hrs by DAPI staining based immunofluorescence microscopic method; assay type: cell-based; summary of the method: as §5
[9] = test system: T1, Pendrin (Homo sapiens), O43511 [P123S]; assay: as §2, with “12” for “6”; assay type: cell-based; summary of the method: as §3
[10] = test system: T1, Pendrin (Homo sapiens), O43511 [P123S]; assay: as §2, with “0.1” for “10”; assay type: cell-based; summary of the method: as §3
[11] = test system: T1, Pendrin (Homo sapiens), O43511 [P123S]; assay: Chaperone activity at recombinant human C-terminal FLAG-tagged pendrin P123S mutant expressed in HEK293 cells assessed as increase in localization of protein mutant in plasma membrane at 0.03 to 1 mM after 12 hrs by DAPI staining based immunofluorescence microscopic analysis; assay type: cell-based; summary of the method: as §1
[12] = test system: T1, Pendrin (Homo sapiens), O43511 [P123S]; assay: Chaperone activity at recombinant human C-terminal FLAG-tagged pendrin P123S mutant expressed in HEK293 cells assessed as translocation of mutant protein from cytoplasm to plasma membrane at 0.1 mM measured after 12 hrs by DAPI staining based immunofluorescence microscopic analysis; assay type: cell-based; summary of the method: as §4
[13] = test system: T1, Pendrin (Homo sapiens), O43511 [P123S]; assay: Potency index, ratio of compound effect to salicylate effect for chaperone activity at recombinant human C-terminal FLAG-tagged pendrin P123S mutant expressed in HEK293 cells assessed as translocation of mutant protein from cytoplasm to plasma membrane; assay type: cell-based
[14] = test system: T1, Pendrin (Homo sapiens), O43511 [P123S]; assay: Chaperone activity at recombinant human C-terminal FLAG-tagged pendrin P123S mutant expressed in HEK293 cells assessed as fluorescence intensity ratio of plasma membrane to cytoplasm at 0.3 mM measured after 12 hrs by DAPI staining based immunofluorescence microscopic method; assay type: cell-based; summary of the method: as §5
[15] = test system: T1, Pendrin (Homo sapiens), O43511 [P123S]; assay: Chaperone activity at recombinant human C-terminal FLAG-tagged pendrin P123S mutant expressed in HEK293 cells assessed as fluorescence intensity ratio of plasma membrane to cytoplasm at 0.1 mM measured after 12 hrs by DAPI staining based immunofluorescence microscopic method; assay type: cell-based; summary of the method: as §5
[16] = test system: T1, Pendrin (Homo sapiens), O43511 [P123S]; assay: as §2, with “0.1” for “10”, “12” for “6”; assay type: cell-based; summary of the method: as §3
[17] = test system: T1, Pendrin (Homo sapiens), O43511 [P123S]; assay: Chaperone activity at recombinant human C-terminal FLAG-tagged pendrin P123S mutant expressed in HEK293 cells assessed as translocation of mutant protein from cytoplasm to plasma membrane at 1 to 10 mM measured after 12 hrs by DAPI staining based immunofluorescence microscopic analysis; assay type: cell-based; summary of the method: as §4

| Structure (SMILES) | IC50 (HEK293 [1]) | Activity [2] | Activity (HEK293 [3]) | also measured |
| --- | --- | --- | --- | --- |
| CC(=O)Oc1ccccc1C(=O)O [ASPIRIN] | 10.2 mM | inactive | – | – |
| O=C(O)Cc1ccccc1O | 12.1 mM | Active | – | – |
| O=C(O)c1cccc(O)c1O [2,3-DIHYDROXYBENZOIC ACID] | > 15 mM | inactive | 47.4% | – |
| O=C(O)c1ccc(O)c(O)c1 [PROTOCATECHUIC ACID] | > 15 mM | inactive | 37% | – |
| O=C(O)c1cc(O)ccc1O [GENTISIC ACID] | > 15 mM | inactive | 46.8% | – |
| CC(O)CC(=O)O (stereo unspecified) | > 15 mM | Active | – | – |
| O=C(O)c1ccc([N+](=O)[O-])cc1O | 12.5 mM | Active | – | Activity (HEK293 [4]): Toxic |
| OCCc1ccccc1O | > 15 mM | Active | 38.3% | Activity (HEK293 [4]): Toxic |
| O=C(O)c1ccccc1S [THIOSALICYLIC ACID] | 12.7 mM | inactive | – | – |
| Nc1ccccc1C(=O)O [ANTHRANILIC ACID] | > 15 mM | inactive | 46.9% | – |
| OCc1ccccc1O [SALICYL ALCOHOL] | > 15 mM | inactive | 25.3% | – |
| O=C(O)CC(=O)O [MALONIC ACID] | 9.7 mM | – | – | – |
| O=C(O)c1cc([N+](=O)[O-])ccc1O | 5.3 mM | Active | – | Activity [5]: Active; Activity [6]: Active; Activity [7]: Dose-dependent effect; Ratio [8]: 1.3; Activity [9]: Active |
| O=C(O)c1c(O)cccc1O | 10.6 mM | inactive | – | – |
| Nc1ccccc1CO [ISATOIC ANHYDRIDE] | – | – | – | Activity [10]: Active; Activity [11]: Active; Activity [12]: Active; Ratio [13]: 100; Activity [7]: Dose-dependent effect; Ratio [14]: 1.8; Ratio [15]: 0.9; Activity [16]: Active |
| Nc1ccc(CO)cc1 | 12.7 mM | – | – | – |
| Nc1ccc(O)c(C(=O)O)c1 [MESALAMINE] | > 15 mM | inactive | 35.5% | – |
| OB(O)c1ccccc1O | > 15 mM | Active | 22.3% | Activity (HEK293 [4]): Toxic |
| Cc1ccc(O)c(C(=O)O)c1 | 9.8 mM | – | – | Activity [5]: Active; Activity [7]: Dose-dependent effect; Ratio [8]: 1.7; Activity [17]: Active |
| Nc1cccc(CO)c1 | > 15 mM | – | 46.7% | – |
| O=C(O)c1ccccc1O [SALICYLIC ACID] | > 15 mM | – | 4.2% | Activity [5]: inactive; Activity [7]: Dose-dependent effect; Ratio [8]: 1 |
| Nc1ccccc1CCO | > 15 mM | inactive | 35.8% | – |
